Calls of active or inactive are those of the source. The rule behind the calls is not given here. Bounds are passed on as bounds.

Series [1] relates to Escherichia coli. Nature of the series: Activity of Escherichia coli DNA polymerase 1 without 3' to 5'-exonucleolytic activity after 2 hrs by single base extension reaction based electrophoresis method. The method in brief:
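Test compound with KF+ or KF- (1U) in 0.05 M Tris-HCl pH 8.0, 5 mM MgCl2, 1 mM DTT, 2 h at 37 °C, then heat-denatured. Read-out was 20% PAGE/7 M urea, autoradiography and quantitation of n+1 product; dCTP reaction served as control.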

The test system of series [2] is Thermococcus sp. 9oN-7. Description: Activity of Thermococcus sp. 9oN-7 therminator DNA polymerase after 2 hrs by single base extension reaction based electrophoresis method.
Series [3] has as its system HUVEC. Nature of the series: Cytotoxicity against HUVEC assessed as cell after 48 hrs by MTT assay. The conditions noted are these: Homo sapiens. Format: cell-based. In a few lines: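 HUVEC (from fresh umbilical cords, gelatin-coated dishes, RPMI 1640 with 20% FBS, heparin, ECGF) and K562 (RPMI 1640, 10% FCS) were seeded at 7×10^3 per well. After 24 h, exposure for 48 h to compounds from 100 mM aqueous stock, final 1 mM down to 1×10^-6 mM. MTT read at 570/650 nm; untreated = 100%; IC50 from dose-response curves, mean of 2 experiments in triplicate.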

Series [4] has as its system HeLa. Description: Cytotoxicity against human HeLa cells assessed as reduction of cell survival after 72 hrs by MTT assay. Format: functional, cell-based. In a few lines:
(§1)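 HeLa seeded at 7×10^3 and CFPAC at 10^4 per well in RPMI 1640 with 10% FCS under 5% CO2. After 24 h, exposure to compounds (aqueous 100 mM stock; final 1 mM to 1×10^-6 mM) for 72 or 96 h. MTT 2 h, formazan dissolved in 20% SDS/50% DMF pH 4.7, A570/650. Untreated cells = 100%; IC50 from dose-response curves, 2 independent experiments in triplicate.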

The subject of series [5] is HeLa. Nature of the series: Cytotoxicity against human HeLa cells assessed as reduction of cell survival after 96 hrs by MTT assay. Format: functional, cell-based. The method in brief:
as §1
In general terms: Tetrazolium assays rely on reduction of a dye to a coloured formazan, in cell work by metabolically active cells.

Series [6] is described as follows: Stability of the compound in ammonium acetate buffer at 20 mM at pH 3 to 11 after 2 to 24 hrs by RP-HPLC analysis. Format: physicochemical. The note with it: pH 3, 20000 µM. In a few lines: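 Compounds at 20 mM in 0.1 M ammonium acetate buffered solutions, pH 3–11, kept at room temperature; sampled at 2, 8 and 24 h and monitored by RP-HPLC on a C18 column.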

Series [7] in a line: Inhibition of Escherichia coli DNA polymerase 1 without 3' to 5'-exonucleolytic activity using dCTP as substrate assessed as single base extension reaction after 2 hrs. The method in brief: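 Compound (0.4–2.0 mM; 1- to 5-fold over dCTP) added together with 0.4 mM dCTP in 0.05 M Tris-HCl pH 8.0, 5 mM MgCl2, 1 mM DTT, 2 h at 37 °C. The n+1 product was quantified after 20% PAGE/7 M urea and autoradiography; EC50 is the concentration giving 50% inhibition.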

The target of series [8] is HINT1 (adenosine 5'-monophosphoramidase) (Homo sapiens, UniProt P49773). Description: Stability in human HeLa cell lysate assessed as HINT-1-mediated phosphoramidase activity by measuring compound remaining at 1 mM after 22 hrs by RP-HPLC analysis relative to control. Format: ADME, cell-based. The conditions noted are these: read-out: Stability. The method in brief:
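HeLa lysate from confluent cells, sonicated in PBS with protease inhibitors. Substrate 1 mM in 20 mM Na-HEPES pH 7.2, 0.5 mM MgCl2, 22 h at 37 °C. Ice-quenched, heat-denatured, centrifuged. C18 RP-HPLC (acetonitrile 0–8% in 0.1 M TEAB pH 7.4) at 260 nm; intact substrate quantified by peak integration; mean ± SE of at least duplicate.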

For series [9], the system named is Thermococcus sp. 9oN-7. Nature of the series: Inhibition of Thermococcus sp. 9oN-7 therminator DNA polymerase assessed as single base extended product level after 1 hr by single base extension reaction based electrophoresis method. Further details: concentration or dose not given beside the values.

Chain of HINT1 (adenosine 5'-monophosphoramidase) (P49773 whole entry): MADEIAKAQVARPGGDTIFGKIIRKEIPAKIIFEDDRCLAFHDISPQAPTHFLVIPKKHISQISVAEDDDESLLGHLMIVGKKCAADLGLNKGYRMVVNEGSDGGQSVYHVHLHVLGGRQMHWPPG

One may read the IC50 as the concentration that inhibits the measured activity by half. A word on the EC50: it is the concentration giving half of the maximal effect. For `CC(=O)NP(=O)(O)OC[C@H]1O[C@@H](n2ccc(N)nc2=O)C(F)(F)[C@@H]1O`, the result in series [1] and in [2] was inactive. Further, the IC50 in [3] came out at 0.09 µM; in series [4] it was 15 µM; in [5] it was 1 µM. Besides, the Stability entry in series [6] is listed as “Stable”. In [7], the EC50 was 510 µM. The remaining at 22 h, 1000 µM in [8] is 94.1%. Moreover, the Activity in [9] came to 100%.
Regarding `CC(=O)NP(=O)(S)OC[C@H]1O[C@@H](n2ccc(N)nc2=O)C(F)(F)[C@@H]1O` (stereo partly specified), the result in series [1] and in [2] was inactive. The half-maximal inhibitory concentration (IC50) in [3] was more than 1000 µM; in [4], more than 1000 µM; in series [5] it was 700 µM. In addition, in [6], the Stability entry was “Stable”. Further, the concentration giving a half-maximal response (EC50) in series [7] is more than 2000 µM. Also, the remaining at 22 h, 1000 µM in series [8] stood at 100%. Also, the Activity in [9] stood at 100%.
With `Nc1ccn([C@@H]2O[C@H](COP(=O)(S)NC(=O)c3cccnc3)[C@@H](O)C2(F)F)c(=O)n1` (stereo partly specified), the outcome in series [1] and in [2] was inactive. Further, the results for the IC50 in series [3], in series [4] and in [5] were more than 1000 µM, more than 1000 µM and 500 µM, respectively. Besides, in series [6], the Stability entry is listed as “Stable”. Moreover, the EC50 in [7] came out at 130 µM. For the same compound, the remaining at 22 h, 1000 µM in series [8] came to 100%. The Activity in series [9] was 100%.
On to `Nc1ccn([C@@H]2O[C@H](COP(=O)(O)NC(=O)c3cccnc3)[C@@H](O)C2(F)F)c(=O)n1`, for which the result in [1] and in [2] was inactive. Besides, the values for the IC50 in series [3], in series [4] and in series [5] were 50 µM, 10 µM and 1.4 µM, respectively. Besides, the Stability result in [6] is reported as “Stable”. Further, the EC50 in series [7] was 520 µM. For the same compound, the remaining at 22 h, 1000 µM in series [8] stood at 95.5%. Further, the Activity in series [9] was found to be 100%.

Values taken from ChEMBL document CHEMBL3232882, “N-Acyl-phosphoramidates as potential novel form of gemcitabine prodrugs” (Bioorg Med Chem, 2014).
